High-throughput results (PubChem)
CXCR6 block – inhibitors of human CXCR6 receptor; actives 0.36% (n = 360,000); CHO-K1 PathHunter CXCR6 beta-arrestin, luminescence; AID 602244; inhibition, % at 20 µM; in the data active means inhibition above about 34%, passing the limit was not always enough;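 further: antagonist mode with CXCL16 agonist at 10 nM final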
APJ ag – APJ receptor agonism; CHO-K1 APJ PathHunter beta-arrestin, luminescence; 0% DMSO wells, 100% apelin; activation, % at 20 µM; P35414; actives 0.11% (n = 330,000); AID 2520;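 active means activation more than six SD over the plate average, tested at 20 µM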
Target sequence (P35414 whole entry, looked up): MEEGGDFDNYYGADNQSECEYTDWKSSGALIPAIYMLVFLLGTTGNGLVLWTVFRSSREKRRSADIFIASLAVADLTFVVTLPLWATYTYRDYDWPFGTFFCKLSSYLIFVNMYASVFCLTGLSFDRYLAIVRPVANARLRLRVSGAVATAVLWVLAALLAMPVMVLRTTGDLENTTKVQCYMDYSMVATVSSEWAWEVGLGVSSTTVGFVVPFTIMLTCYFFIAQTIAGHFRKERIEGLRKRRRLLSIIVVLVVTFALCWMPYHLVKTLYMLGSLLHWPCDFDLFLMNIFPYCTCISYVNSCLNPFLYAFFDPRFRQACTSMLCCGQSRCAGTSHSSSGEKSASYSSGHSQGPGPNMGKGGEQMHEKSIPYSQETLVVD
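Test system: CHO-K1 APJ beta-arrestin complementation cell line | Compound: Single test compound dose, 20 µM final, 1% DMSO | Incubation: Compound 90 min 25 °C, reagent 1 h | Measured by: beta-gal luminescence | Read-out basis: APJ–arrestin association signal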
HTR2A ag – agonists of mouse serotonin 5-HT2A receptor (HTR2A); P35363; CHO-K1 mHTR2A beta-arrestin complementation, luminescence; percent of 30 µM serotonin response; activation, % at 7.6 µM; actives 0.66% (n = 360,000);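 active means activation above a run cutoff, the mean activation of all tested compounds plus 3 SD, cut at about 14% in these data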
CCR6 antag – CCR6 (human) receptor antagonism | P51684 | CHO-K1 CCR6 PathHunter beta-arrestin, luminescence, CCL20-stimulated | inhibition, % at 20 µM | actives 0.49% (n = 340,000);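 active means compounds whose inhibition of the agonist-driven luminescence signal at 20 µM reaches about 50%, limit read from the data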;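 further: cells stimulated with CCL20 at 14 nM final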
EBI2 antag – EBI2 (human) antagonism | P32249 | EBI2 beta-arrestin recruitment, luminescence, 7a,25-OHC stimulated | inhibition, % at 5 µM | actives 0.81% (n = 360,000); in the data active means inhibition above about 38%;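 further: enzyme fragment complementation signal reports receptor beta-arrestin coupling in cells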
APJ antag – blocks the human apelin receptor APJ; P35414; CHO-K1 APJ beta-arrestin complementation, luminescence; inhibition, % at 20 µM; actives 0.32% (n = 330,000);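 active means inhibition above about 40% at 20 µM, limit read from the data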;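 further: cells challenged with 10 nM apelin-13 agonist together with compound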
OPRM1 ag – activates human mu opioid receptor in HTR2A counterscreen; shares compounds with HTR2A ag; U2OS OPRM1 beta-arrestin PathHunter, luminescence; DMSO 0%, DAMGO 9.3 µM 100%; activation, % at 9.3 µM; actives 5.3% (n = 2,300); AID 624380;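 active means mean activation above the mean of DMSO-only wells plus 3 SD, cut at about 0.5% in these data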
m5-HT2A ag conf – mouse HTR2A agonism confirmed. shares compounds with HTR2A ag. activation, % at 7.6 µM. actives 19% (n = 2,300). AID 624381. CHO-K1 PathHunter beta-arrestin recruitment, luminescence; DMSO 0%, 30 µM serotonin 100%;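 active means mean activation across triplicates above the hit threshold derived in the original primary screen, cut at about 15% in these data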
Hits are given with their value. Sampled rows, rich in hits. Any-hit rate of the full collection: about 2.2%.

Screening O=C(Nc1nccs1)c1c(O)c2c([nH]c1=O)CCCC2 returned CXCR6 block inactive, APJ ag inactive, HTR2A ag inactive, CCR6 antag inactive, EBI2 antag inactive and APJ antag inactive.
`Cc1ccc(CN2C(=O)c3ccccc3C2c2nnnn2C(C)C)cc1` (stereo not given) gave CXCR6 block inactive, HTR2A ag inactive and EBI2 antag inactive.
O=C(O)c1ccc(/C=N/Nc2ccc(C(F)(F)F)cn2)cc1 was read as CXCR6 block inactive, HTR2A ag 17.8, CCR6 antag inactive, EBI2 antag inactive, OPRM1 ag inactive and m5-HT2A ag conf inactive.
Screening OCC[C@H]1C[C@H](O)[C@@H](O)[C@@]2(Cc3ccccc3CO2)O1 returned CXCR6 block inactive, APJ ag inactive, HTR2A ag 17, CCR6 antag inactive, EBI2 antag inactive, APJ antag inactive, OPRM1 ag inactive and m5-HT2A ag conf inactive.
For Fc1ccc(NCc2nnc3n2CCCCC3)cc1 the results were CXCR6 block inactive, APJ ag inactive, HTR2A ag 20, CCR6 antag inactive, EBI2 antag inactive, APJ antag inactive, OPRM1 ag inactive and m5-HT2A ag conf inactive.
For O=C(O)CSc1c(-c2cccs2)[nH]c2ccccc12 the results were CXCR6 block inactive, APJ ag inactive, HTR2A ag 16, CCR6 antag inactive, EBI2 antag inactive, APJ antag inactive, OPRM1 ag inactive and m5-HT2A ag conf inactive.
For O=C(CN1CCN(c2cccc(Cl)n2)CC1)N1CC(O)CO1 (stereo not given) the results were CXCR6 block inactive, APJ ag inactive, HTR2A ag 27, CCR6 antag inactive, EBI2 antag inactive, APJ antag inactive, OPRM1 ag inactive and m5-HT2A ag conf inactive.
Cc1ccc(C(=O)N2CCN(Cc3ccc4c(c3)OCO4)CC2)o1 was read as CXCR6 block inactive, APJ ag inactive, HTR2A ag 20.3, CCR6 antag inactive, EBI2 antag inactive, APJ antag inactive, OPRM1 ag inactive and m5-HT2A ag conf inactive.
O=C(c1ccc(NS(=O)(=O)c2ccccc2)cc1)N1CCCCCC1 was read as CXCR6 block inactive, APJ ag inactive, HTR2A ag 17, CCR6 antag inactive, EBI2 antag inactive, APJ antag inactive, OPRM1 ag inactive and m5-HT2A ag conf inactive.
Cc1cc(C)c2c(=O)n(CC(=O)Nc3ccc(Br)c(C)c3)sc2n1 was read as CXCR6 block inactive, APJ ag inactive, HTR2A ag inactive, CCR6 antag inactive, EBI2 antag inactive and APJ antag inactive.
`COC(=O)[C@@]1(Sc2ccc(C)cc2)CC(=O)N(C(=O)c2ccccc2)[C@@H]1c1ccccc1` gave CXCR6 block inactive, HTR2A ag inactive and EBI2 antag inactive.
Screening COc1ccc([C@H]2CC(=O)C[C@@H](CCn3cc(CCc4ccccc4)nn3)O2)cc1 returned CXCR6 block inactive, HTR2A ag inactive and EBI2 antag inactive.
For CC/C(=N\NC(=O)C1CCCC1)c1ccc(Br)cc1 the results were CXCR6 block inactive, APJ ag inactive, HTR2A ag 18.4, CCR6 antag inactive, EBI2 antag inactive, APJ antag inactive, OPRM1 ag inactive and m5-HT2A ag conf inactive.
For COCCNc1nc(Nc2ccc(C(=O)OC)cc2)c2sccc2n1 the results were CXCR6 block inactive, HTR2A ag inactive and EBI2 antag inactive.
C/C(=N/NC(=O)CNC(=O)COc1ccccc1)c1ccc(Cl)cc1 was read as CXCR6 block inactive, APJ ag inactive, HTR2A ag 16, CCR6 antag inactive, EBI2 antag inactive, APJ antag inactive, OPRM1 ag inactive and m5-HT2A ag conf inactive.
